Legend:
[1] = target: T1, Kappa-type opioid receptor (Homo sapiens, UniProt P41145); test: Displacement of [3H]diprenorphine from human cloned kappa opioid receptor expressed in CHO cells; format: cell-based
[2] = target: T2, Mu-type opioid receptor (Homo sapiens, UniProt P35372); test: Displacement of [3H]diprenorphine from human cloned mu opioid receptor expressed in CHO cells; format: cell-based
[3] = target: T2, Mu-type opioid receptor; test: Antagonist activity against human cloned mu opioid receptor expressed in CHO cells assessed as inhibition of loperamide-stimulated [35S]GTP-gamma-S binding; format: functional, cell-based
[4] = target: T3, Delta-type opioid receptor (Homo sapiens, UniProt P41143); test: Displacement of [3H]diprenorphine from human cloned delta opioid receptor expressed in CHO cells; format: cell-based
T3 sequence (P41143 whole entry): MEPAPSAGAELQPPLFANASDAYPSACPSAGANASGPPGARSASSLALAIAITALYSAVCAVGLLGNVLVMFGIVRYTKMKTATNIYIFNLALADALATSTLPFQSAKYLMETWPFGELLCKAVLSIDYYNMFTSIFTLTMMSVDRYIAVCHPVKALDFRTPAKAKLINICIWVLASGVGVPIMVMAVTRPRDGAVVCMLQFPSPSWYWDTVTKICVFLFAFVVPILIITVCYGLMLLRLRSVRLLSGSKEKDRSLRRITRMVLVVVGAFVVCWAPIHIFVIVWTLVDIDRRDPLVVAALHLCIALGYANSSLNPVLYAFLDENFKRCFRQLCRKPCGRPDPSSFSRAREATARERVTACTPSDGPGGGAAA

[5] = target: T1, Kappa-type opioid receptor; test: Inhibition of [3H]diprenorphine binding to human cloned kappa opioid receptor expressed in CHO cells at 10 uM; format: cell-based
How it was run: (§1)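 Membranes from CHO cells stably expressing human δ, κ or μ receptor (10-80 µg protein) incubated with [3H]diprenorphine (0.5-1.0 nM) and competitor at 10 µM. Buffer: 50 mM Tris-HCl pH 7.8, 1 mM EGTA, 5 mM MgCl2, protease inhibitors. 60 min at room temperature, then GF/B filtration and scintillation counting. Nonspecific binding was defined with 10 µM naloxone. Read-out was % inhibition of specific binding.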

[6] = target: T3, Delta-type opioid receptor; test: Inhibition of [3H]diprenorphine binding to human cloned delta opioid receptor expressed in CHO cells at 10 uM; format: cell-based; how it was run: as §1
[7] = target: T2, Mu-type opioid receptor; test: Inhibition of [3H]diprenorphine binding to human cloned mu opioid receptor expressed in CHO cells at 10 uM; format: cell-based; how it was run: as §1
[8] = target: T1, Kappa-type opioid receptor; test: Partial agonist activity at human cloned kappa opioid receptor expressed in CHO cells assessed as stimulation of [35S]GTP-gamma-S binding; format: functional, cell-based
How it was run: (§2)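 CHO membranes expressing the relevant human receptor (50-100 µg protein) were exposed to a concentration series of agonist. Incubated 1 h at room temperature, centrifuged, and bound label counted. Potency and efficacy were assessed from stimulation.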

[9] = target: T2, Mu-type opioid receptor; test: Agonist activity at human cloned mu opioid receptor expressed in CHO cells assessed as stimulation of [35S]GTP-gamma-S binding; format: functional, cell-based; how it was run: as §2
[10] = target: T3, Delta-type opioid receptor; test: Agonist activity at human cloned delta opioid receptor expressed in CHO cells assessed as stimulation of [35S]GTP-gamma-S binding; format: functional, cell-based; how it was run: as §2
[11] = target: T3, Delta-type opioid receptor; test: Antagonist activity against human cloned delta opioid receptor expressed in CHO cells assessed as inhibition of […]-stimulated [35S]GTP-gamma-S binding; format: functional, cell-based
How it was run: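 In receptor-expressing CHO membranes (50-100 µg protein), antagonist was added to mixtures containing […] agonist. Incubated 1 h at room temperature, then centrifuged; bound radioactivity was counted by scintillation.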

[12] = target: T1, Kappa-type opioid receptor; test: Antagonist activity against human cloned kappa opioid receptor expressed in CHO cells assessed as inhibition of […]-stimulated [35S]GTPgammaS binding; format: functional, cell-based

T1 sequence (P41145 whole entry): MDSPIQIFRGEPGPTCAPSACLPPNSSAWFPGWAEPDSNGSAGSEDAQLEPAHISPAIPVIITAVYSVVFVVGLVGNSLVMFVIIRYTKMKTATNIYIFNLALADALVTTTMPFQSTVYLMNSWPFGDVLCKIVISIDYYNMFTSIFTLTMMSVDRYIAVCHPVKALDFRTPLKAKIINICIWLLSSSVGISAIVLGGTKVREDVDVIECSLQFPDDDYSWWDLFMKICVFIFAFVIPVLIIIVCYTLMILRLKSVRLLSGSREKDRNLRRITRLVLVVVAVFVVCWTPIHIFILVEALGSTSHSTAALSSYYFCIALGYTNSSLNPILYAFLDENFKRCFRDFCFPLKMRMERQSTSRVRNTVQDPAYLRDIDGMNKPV
T2 sequence (P35372 whole entry): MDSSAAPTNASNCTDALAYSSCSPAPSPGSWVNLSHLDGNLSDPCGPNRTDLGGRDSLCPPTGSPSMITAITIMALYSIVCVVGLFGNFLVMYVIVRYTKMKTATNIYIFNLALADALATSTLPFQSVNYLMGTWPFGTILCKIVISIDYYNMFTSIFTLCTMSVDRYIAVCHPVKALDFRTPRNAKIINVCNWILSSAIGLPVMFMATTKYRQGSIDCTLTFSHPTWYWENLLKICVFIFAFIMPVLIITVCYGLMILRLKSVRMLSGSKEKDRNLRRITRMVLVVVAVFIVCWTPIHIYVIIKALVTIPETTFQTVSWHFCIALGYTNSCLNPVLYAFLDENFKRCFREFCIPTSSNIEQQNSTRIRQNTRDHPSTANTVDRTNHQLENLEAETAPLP

SMILES	Ki [1]	Ki [2]	IC50 [3]	Ki [4]	inhibition [6]	also measured
C[C@H]1[C@H]2CC[C@@H](c3ccccc3)CN2CC[C@@]1(C)c1cccc(O)c1	16 nM	37 nM	120 nM	280 nM		
C[C@H]1[C@@H]2CC[C@H](c3ccccc3)CN2CC[C@@]1(C)c1cccc(O)c1	100 nM	73 nM	150 nM	190 nM		
C[C@H]1CN2CCCC[C@H]2C[C@@]1(C)c1cccc(O)c1		940 nM			37%	inhibition [5]: 44%
C[C@H]1CN2CCCC[C@@H]2C[C@@]1(C)c1cccc(O)c1	520 nM	710 nM			40%	
C[C@H]1CN2C[C@H](c3ccccc3)CC[C@@H]2C[C@@]1(C)c1cccc(O)c1	430 nM	110 nM	210 nM	900 nM		
C[C@H]1[C@H]2CC[C@H](c3ccccc3)CN2CC[C@@]1(C)c1cccc(O)c1	35 nM	26 nM	190 nM	25 nM		
C[C@H]1CN2C[C@@H](c3ccccc3)CC[C@@H]2C[C@@]1(C)c1cccc(O)c1	1400 nM	430 nM			49%	
C[C@H]1[C@H]2CCCCN2CC[C@@]1(C)c1cccc(O)c1	520 nM				47%	inhibition [7]: 43%
C[C@H]1[C@@H]2CC[C@@H](c3ccccc3)CN2CC[C@@]1(C)c1cccc(O)c1	65 nM	0.9 nM		2.1 nM		EC50 [8]: 200 nM; EC50 [9]: 53 nM; EC50 [10]: 55 nM
C[C@H]1CN2C[C@H](c3ccccc3)CC[C@H]2C[C@@]1(C)c1cccc(O)c1		0.62 nM	0.54 nM	31 nM		IC50 [11]: 16 nM; IC50 [12]: 1.2 nM
C[C@H]1CN2C[C@@H](c3ccccc3)CC[C@H]2C[C@@]1(C)c1cccc(O)c1	440 nM	110 nM	110 nM		51%	
C[C@H]1[C@@H]2CCCCN2CC[C@@]1(C)c1cccc(O)c1	69 nM	120 nM	1000 nM	220 nM		
